In ChEMBL document CHEMBL1154141, “Meroditerpenoids and derivatives from the brown alga Cystoseira baccata and their antifouling properties” (J Nat Prod, 2008):
Values after ≈ are worked out from the molar mass of the structure shown. Active and inactive are the calls of the source. The calls are words filed in the database; no cut-off is given here.

Key:
Sargassum muticum = test: Antimicrobial activity against Sargassum muticum after 48 hrs; assay type: functional, organism-based
How it was run: (§1)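 Spores (3000 spores/mL) in F/2 medium were exposed to compound for 48 h at 18 °C under a 15:9 light:dark cycle with cool-white fluorescent light at 54 μmol photons/m²·s. Germination and attachment rates were then scored.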

Polaribacter irgensii = test: Antibacterial activity against Polaribacter irgensii ATCC 700398 after 48 hrs by microtiter broth dilution method; assay type: functional; conditions: ATCC 700398, 48 h
How it was run: (§2)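 Marine bacterial strains at 2×10^8 cells/mL were exposed to compound for 48 h at 25 °C in Mueller Hinton broth supplemented with NaCl (15 g/L). MIC was set by microtiter broth dilution against a culture-medium control.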

Chrysotila roscoffensis = test: Antimicrobial activity against Pleurochrysis roscoffensis AC 238 after 48 hrs; assay type: functional, organism-based
How it was run: (§3)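 Microalgal cultures (0.4 μg/mL chlorophyll A) in F/2 medium were incubated with compound for 48 h at 18 °C under a 15:9 light:dark cycle with cool-white fluorescent light at 54 μmol photons/m²·s. Relative optical density at 600 nm gave the MIC versus a seawater control.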

[1] = test system: Exanthemachrysis gayraliae; test: Antimicrobial activity against Exanthemachrysis gayraliae AC 15 after 48 hrs; assay type: functional; how it was run: as §3
[2] = test system: Pseudoalteromonas distincta; test: Antibacterial activity against Pseudoalteromonas elyakovii ATCC 700519 after 48 hrs by microtiter broth dilution method; assay type: functional; conditions: ATCC 700519, 48 h; how it was run: as §2
Cylindrotheca closterium = test: Antimicrobial activity against Cylindrotheca closterium AC 170 after 48 hrs; assay type: functional, organism-based; how it was run: as §3
Ulva intestinalis = test: Antimicrobial activity against Ulva intestinalis after 48 hrs; assay type: functional, organism-based; how it was run: as §1
Vibrio aestuarianus = test: Antibacterial activity against Vibrio aestuarianus ATCC 35048 after 48 hrs by microtiter broth dilution method; assay type: functional; conditions: ATCC 35048, 48 h; how it was run: as §2
Salmonella typhimurium = test: Antibacterial activity against Salmonella Typhimurium ATCC 35986 after 48 hrs by microtiter broth dilution method; assay type: functional, Salmonella enterica subsp. enterica serovar Typhimurium; conditions: Salmonella enterica, ATCC 35986, 48 h
How it was run: (§4)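 Terrestrial bacterial strains at 2×10^8 cells/mL were incubated with compound for 48 h at 25 °C in trypsic soy broth. MIC was read by microtiter broth dilution against a culture-medium control.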

Bacillus subtilis = test: Antibacterial activity against Bacillus subtilis ATCC 55572 after 48 hrs by microtiter broth dilution method; assay type: functional; conditions: ATCC 55572, 48 h; how it was run: as §4
Escherichia coli = test: Antibacterial activity against Escherichia coli ATCC 35049 after 48 hrs by microtiter broth dilution method; assay type: functional; conditions: ATCC 35049, 48 h; how it was run: as §4
[3] = Toxicity against Crassostrea gigas larvae after 48 hrs
How it was run: (§5)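 Larvae incubated with compounds at 0.5, 1, 2.5, 5, 10, 25, 50 and 100 μg/mL, 10–15 larvae per well in 2 mL solution. Viable larvae counted after 48 h exposure. LC50 is the concentration giving 50% mortality relative to control, derived by curve fitting. Six replicates per test and control, with two batches of organisms.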

[4] = Toxicity against Echinus esculentus larvae after 48 hrs; how it was run: as §5
[5] = Inhibition of Mytilus edulis phenoloxidase after 2 hrs
How it was run: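 Purified mussel phenoloxidase was preincubated with compound for 2 h. Activity was then followed as the rise in absorbance at 475 nm with L-Dopa (10 mM) as substrate, and percent inhibition was calculated against the control.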

Row | Structure (SMILES) | IC50 (Sargassum muticum) [µg/mL] | MIC (Polaribacter irgensii) [µg/mL] | Activity (Chrysotila roscoffensis) | Activity [1] | MIC [2] [µg/mL] | Activity (Cylindrotheca closterium) | IC50 (Ulva intestinalis) [µg/mL] | MIC (Vibrio aestuarianus) [µg/mL] | MIC (Salmonella typhimurium) [µg/mL] | MIC (Bacillus subtilis) [µg/mL] | MIC (Escherichia coli) [µg/mL] | LC50 at 48 h [3] [µg/mL] | LC50 at 48 h [4] [µg/mL] | IC50 [5] [µg/mL] | MIC ([1]; AC 15, 48 h) [µg/mL]
1 | COc1cc(C)c2c(c1)C=C[C@](C)(CC1=C(CC(C)(C)O)C(=O)[C@@]3(C)CCC[C@]3(C)C1)O2 | 2.5 (≈ 5.7 µM) | > 100 | inactive | inactive | > 100 | inactive | > 100 | > 100 | > 100 | > 100 | > 100 | > 100 | > 100 | 1 (≈ 2.28 µM) | –
2 | COc1cc(C)c(O)c(C/C=C(\C)C[C@]2(O)C[C@@]3(C)CCC[C@]3(C)C(=O)[C@@H]2CC(C)(C)O)c1 | – | > 100 | inactive | inactive | > 100 | inactive | – | > 100 | > 100 | > 100 | > 100 | > 100 | > 100 | – | –
3 | COc1cc(C)c2c(c1)C=C[C@@](C)(CC1=C(CC(C)(C)O)C(=O)[C@@]3(C)CCC[C@]3(C)C1)O2 | – | > 100 | inactive | inactive | > 100 | inactive | – | > 100 | > 100 | > 100 | > 100 | > 100 | > 100 | – | –
4 | COc1cc(C)c(O)c(C/C=C(\C)CC2=C(CC(C)(C)O)C(=O)[C@@]3(C)CCC[C@]3(C)C2)c1 | – | > 100 | inactive | inactive | > 100 | inactive | – | > 100 | > 100 | > 100 | > 100 | > 100 | > 100 | – | –
5 | CC(=O)/C=C1\C[C@@]2(C)CCC[C@]2(C)C2=C1CC(C)(C)O2 | > 100 | > 100 | inactive | inactive | > 100 | inactive | 2.5 (≈ 9.11 µM) | > 100 | > 100 | > 100 | > 100 | > 100 | > 100 | 2.5 (≈ 9.11 µM) | –
6 | CC1=C(CC(C)(C)O)C(=O)[C@@]2(C)CCC[C@]2(C)C1 | 1 (≈ 3.99 µM) | > 100 | inactive | – | > 100 | inactive | 1 (≈ 3.99 µM) | > 100 | > 100 | > 100 | > 100 | > 100 | > 100 | 1 (≈ 3.99 µM) | 1 (≈ 3.99 µM)
